Results: PubChem BioAssay AID2340 (Sanford-Burnham Center for Chemical Genomics, 2010)
Activity calls are given as the source filed them.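 The calls were made as follows: active = potency EC50 below 10 µM in the dose response test; inactive = the rest.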

These molecules were tested against G-protein coupled receptor 35 (Homo sapiens) (UniProt Q9HC97) (assay: beta-arrestin-GFP translocation driven by GPR35 – imaging, U2OS, powder samples, selectivity assay, SAR follow-up (AID 2340)).
Summary of the method: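 material = human U2OS cells stably co-expressing GPR35 and beta-arrestin-GFP | incubation = 45 min at 37 °C | read-out basis = Arrestin-GFP spot versus cytoplasm intensity ratio, non-linear sigmoidal curve fit | buffer or medium = serum-starved cells | technique = imaging of fixed, DAPI-stained arrestin-GFP cells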

Sequence of G-protein coupled receptor 35 (Homo sapiens) (Q9HC97 whole entry, looked up): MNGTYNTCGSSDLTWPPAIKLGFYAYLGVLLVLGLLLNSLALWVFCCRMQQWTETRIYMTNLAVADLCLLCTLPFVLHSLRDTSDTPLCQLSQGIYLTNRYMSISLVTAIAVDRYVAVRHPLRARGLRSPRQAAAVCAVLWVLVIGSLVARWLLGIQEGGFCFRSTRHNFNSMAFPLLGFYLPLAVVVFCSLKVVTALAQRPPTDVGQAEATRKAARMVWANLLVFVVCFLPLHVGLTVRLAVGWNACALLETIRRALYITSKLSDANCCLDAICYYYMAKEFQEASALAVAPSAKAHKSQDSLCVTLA

EC50, inactive:
CCCN(CCC)Cc1c(C(=O)NN=Cc2c[nH]c3ccccc23)nnn1-c1nonc1N > 32 µM
CCCN(CCC)Cc1c(C(=O)NN=C/C(C)=C\c2ccco2)nnn1-c1nonc1N > 32 µM
COc1cc2c(cc1NC(=O)C(C)Sc1ccc(NC(C)=O)cc1)oc1ccccc12 (stereo unspecified) > 32 µM
O=C(CSc1nc2ccccc2s1)N1c2ccccc2Sc2ccc(C(F)(F)F)cc21 > 32 µM
COc1ccc(-c2csc(NC(=O)CSc3nnc4c(C)cc5ccccc5n34)n2)cc1 > 32 µM
CC(C)=CC(=O)Nc1ccc(OCc2ccccc2)cc1 > 32 µM
CC(C)NS(=O)(=O)c1ccc(NC(=S)NC(=O)c2ccc(-c3ccccc3)cc2)cc1 > 32 µM
Cc1occc1C(=O)Nc1ccc(OCc2ccccc2)cc1 > 32 µM
CC(C)Oc1ccc(S(=O)(=O)N2CCOCC2)cc1NC(=O)c1ccc(N2CCCC2=O)cc1 > 32 µM
CC(Sc1nc2cc(Cl)ccc2s1)C(=O)Nc1cccc(S(=O)(=O)N2CCOCC2)c1 (stereo unspecified) > 32 µM
Cc1cccc(N2CCN(C(=O)c3cc(S(=O)(=O)N(C)C)ccc3N3CCCC3)CC2)c1C > 32 µM
C=CCN(CC=C)S(=O)(=O)c1ccc(NC(=S)NC(=O)c2ccc(-c3ccccc3)cc2)cc1 > 32 µM
COc1cc2c(cc1NC(=O)CSc1ccccc1)oc1ccccc12 > 32 µM
COc1ccccc1/C=C/C(=O)NC(=S)Nc1ccc(S(=O)(=O)N(C)c2ccccc2)cc1 > 32 µM
COc1ccc2cc(C)c3nnc(SCC(=O)Nc4nc(-c5ccc(F)cc5)cs4)n3c2c1 > 32 µM
C/C(C=NNC(=O)c1nnn(-c2nonc2N)c1CN1CCC(C)CC1)=C/c1ccccc1 > 32 µM
CN(C)S(=O)(=O)c1ccc(N2CCCC2)c(C(=O)N2CCN(c3ccc([N+](=O)[O-])cc3)CC2)c1 > 32 µM
COc1ccc2c(c1)cc(C)c1nnc(SCC(=O)N(C)c3nc(-c4ccccc4)cs3)n12 > 32 µM
O=C(CSc1nc2ccccc2s1)N1c2ccccc2Sc2ccc(Cl)cc21 > 32 µM
COc1ccc(S(=O)(=O)N2CCOCC2)cc1NC(=O)c1cc2c(s1)CCCC2 > 32 µM
CCCN(CCC)Cc1c(C(=O)NN=C/C(C)=C\c2ccccc2)nnn1-c1nonc1N > 32 µM
